Measurements from paper PMC3738169 (Journal of medicinal chemistry, 2012).

Key:
[1] = tested on: p-Akt T308 (PI3K/Akt pathway) in breast cancer BT-549 cells; test: p-Akt T308 Western blot in BT-549 cells; assay type: cell-based
Method in brief: (§1)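 BT-549 cells (RPMI 1640, 10% FBS, 0.023 U/mL insulin) and C4-2 cells (RPMI 1640, 10% FBS) were seeded at 4×105 per 6 cm dish, grown 48 h to about 80% confluence, then moved to serum-free medium. Dosing was a 30 min concentration series with DMSO control, or a 3 h series or 30 min–6 h time course with PBS control. Lysates went to 12% SDS-PAGE and were probed for p-Akt T308, Akt and β-actin, with infrared detection and densitometry.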

[2] = tested on: p-Akt T308 (PI3K/Akt pathway) in prostate cancer C4-2 cells; test: p-Akt T308 Western blot in C4-2 cells; assay type: cell-based
Method in brief: as §1

Water solubility = conditions: qualitative statement
C4-2LucBAD cells [3] = conditions: C42LucBAD cells that ectopically express BAD; cited from earlier work
C4-2LucBAD cells [4] = test: Caspase 3 assay in C4-2LucBAD cells; assay type: cell-based
[5] = tested on: purified active human PSA; p-Akt T308 in BT-549 cells; test: Cleavage of compound 11 with purified PSA, then p-Akt T308 in BT-549 cells; assay type: cell-based; conditions: 11 without PSA, added to BT-549 cells for 30 min
Method in brief: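 Test compound was pre-incubated 6 h at 37 °C in 50 mM Tris-HCl, 0.1 M NaCl, pH 7.8 with increasing concentrations of enzymatically active PSA purified from human semen. It was then applied for 30 min to serum-starved BT-549 cells, maintained in RPMI 1640 with 10% FBS and 0.023 U/mL insulin. p-Akt T308 was read by Western blot against a PBS control, in three independent experiments.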

[6] = tested on: p-Akt T308 in C4-2LucBAD cells; test: p-Akt T308 Western blot in C4-2LucBAD cells; assay type: cell-based; conditions: 3 h, dose-response, control PBS
Method in brief: (§2)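 Cells were seeded at 4×105 per 6 cm dish, grown 48 h to about 80% confluence, then exposed to test compound for 3 h with PBS as control. C4-2LucBAD cells were in RPMI 1640, serum-free for 18 h beforehand. LNCaP cells were in T-Medium with 2.5% FBS. U-87 MG cells were in DMEM, serum-free. HEPES pH 7.4 lysates with protease and phosphatase inhibitors were blotted for p-Akt T308, Akt and β-actin.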

[7] = tested on: p-Akt T308 in glioblastoma-astrocytoma U-87 MG cells; test: p-Akt T308 Western blot in U-87 MG cells; assay type: cell-based; conditions: U-87 MG cells (no PSA) incubated with 11, 3 h, control PBS
Method in brief: as §2

[8] = tested on: p-Akt T308 in prostate cancer LNCaP cells; test: p-Akt T308 Western blot in LNCaP cells; assay type: cell-based; conditions: LNCaP cells incubated with 11, 3 h, dose-response, control PBS
Method in brief: as §2

[9] = tested on: p-Akt T308 in breast cancer BT-549 cells; test: C4-2 conditioned medium assay; assay type: cell-based; conditions: 11 incubated in media conditioned by BT-549 cells
Method in brief: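 Test compound held 6 h at 37 °C (5% CO2, humidified) in serum-free medium on producer cells; this line's arm used BT-549-conditioned medium. Medium then transferred to BT-549 cells for 3 h. Cells seeded 4×10^5 per 6 cm dish, grown 48 h to ~80% confluence; BT-549 medium carried 0.023 U/mL insulin. Phospho-Akt T308 read by Western blot of clarified lysates; n=3.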

CC(C)CC(N)C(=O)OCc1ccc(-c2cccc3c(=O)cc(N4CCOCC4)oc23)cc1 (stereo not shown) [Compound 10, 4-(2-morpholino-4-oxo-4H-chromen-8-yl) benzyl-2-amino-4-methylpentanoate]
concentration that completely inhibited Akt phosphorylation ([1]; BT-549 cells, 30 min, dose-response analysis): 30 µM | PI3 kinase inhibitory potency relative to LY294002 ([2]; C4-2 and BT-549 cells, p-Akt T308 read-out, 30 min): comparable to LY294002 | concentration that completely inhibited Akt phosphorylation ([2]; C4-2 cells, 30 min, dose-response analysis): 30 µM

O=c1cc(N2CCOCC2)oc2c(-c3ccccc3)cccc12 [LY294002]
water solubility (Water solubility): poor water solubility | induction of apoptosis (C4-2LucBAD cells [3]): induces apoptosis

Mu-LEHSSKLQL-8-(4-(Hydroxymethyl)phenyl)-2-morpholino-4H-chromen-4-one [Compound 11]
p-Akt T308 levels ([1]; BT-549 cells (no PSA) incubated with 11, 3 h, control PBS): No significant reduction | p-Akt T308 levels, time course ([1]; BT-549 cells treated with 11 from 30 min to 6 h, Western blot, three independent experiments): no significant differences | Caspase 3 activity compared with active inhibitor (C4-2LucBAD cells [4]; 6 h): Somewhat lower levels | Caspase 3 activity (apoptosis) (C4-2LucBAD cells [4]; 6 h after administration, fluorogenic substrate Ac-DEVD-7-amido-4-trifluoromethylcoumarin, n=2, vs DMSO control): increased | p-Akt T308 levels in BT-549 cells, 11 without enzymatically active PSA [5]: had no effect | p-Akt T308 levels [6]: dose-dependent reduction | p-Akt T308 levels [7]: No significant reduction | p-Akt T308 levels [8]: dose-dependent reduction | p-Akt T308 levels ([2]; C4-2 cells incubated with 11, 3 h, dose-response, control PBS): dose-dependent reduction | p-Akt T308 levels, time course ([2]; C4-2 cells treated with 11 from 30 min to 6 h, vs control, Western blot, three independent experiments): time-dependent reduction | p-Akt T308 levels in BT-549 cells after 11 incubated in BT-549 conditioned media [9]: had no effects
